Test results as given in paper PMC9055496 (RSC Advances, 2020).
Entries after “also recorded” stand apart in the source; their conditions may differ. Read-outs that look alike come from different tables or passages of the source.

Columns and labels:
[1] = assay type: in vivo, Sprague-Dawley rats; conditions: for Number of metabolites detected and tentatively identified: rat bile, urine, plasma and feces, oral 100 mg kg^−1; for Metabolic stability, comparison in words: rat in vivo metabolite profile, HFBA vs HPABA, R-HFBA vs S-HFBA
Procedure, shortened: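 Fasted male Sprague-Dawley rats (n = 5/group) received a single 100 mg kg−1 gavage in 0.5% CMC-Na. Urine and feces were collected 0–24 h in metabolic cages, heparinised plasma at 0.5, 3 and 6 h, and bile 0–12 h from bile-duct-catheterised rats. Feces were powdered and sonicated in methanol for 30 min. Analysis was by UHPLC-FT-ICR-MS, positive ESI, m/z 50–1000, with MS/MS at 10 eV.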

[2] = cited from earlier work
[3] = Total cumulative excretion in three routes; assay type: in vivo, Sprague-Dawley rats; conditions: rat, oral 50 mg kg^−1, unchanged drug
Procedure, shortened: (§1)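 Male Sprague-Dawley rats (220 ± 20 g), fasted 12 h, given 50 mg kg−1 by gavage in 0.5% CMC-Na (n = 5/group). Urine and feces were collected in metabolic cages at intervals to 48 h; feces were air-dried, weighed and homogenised in saline. Bile-duct-cannulated rats (ether anaesthesia) were dosed after recovery, with bile collected every 2 h to 12 h. Unchanged drug was measured by UHPLC-MS/MS (positive ESI MRM, internal standard; LLOQ 0.005 μg mL−1).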

[4] = Fecal excretion of unchanged drug in rats after a single oral dose; assay type: in vivo, Sprague-Dawley rats; conditions: rat; for Time period of highest fecal excretion ratio: oral 50 mg kg^−1; for Cumulative amount in feces: n = 5, mean ± SD; for Accumulative fecal excretion, share of the total dose: unchanged drug
Procedure, shortened: as §1

[5] = cited from earlier work; remark: listed apart in the source
[6] = cited from earlier work; remark: listed apart in the source
[7] = cited from earlier work; remark: listed apart in the source
[8] = Urinary excretion of unchanged drug in rats after a single oral dose; assay type: in vivo, Sprague-Dawley rats; conditions: rat; for Time period of highest urinary excretion ratio: oral 50 mg kg^−1; for Cumulative amount in urine: n = 5, mean ± SD; for Cumulative urinary excretion, share of the total dose: oral 50 mg kg^−1, during 48 h, unchanged drug
Procedure, shortened: as §1

[9] = assay type: in vivo, Sprague-Dawley rats; conditions: for Cumulative amount in bile: bile duct cannulated rat, n = 5, mean ± SD; for Cumulative biliary excretion, share of the dose: rat, oral 50 mg kg^−1, during 12 h, unchanged drug
Procedure, shortened: as §1

[10] = rats, oral (oral or intravenous) administration of each enantiomer

SMILES | Number of metabolites detected and tentatively identified [1] | Metabolic stability, comparison in words [1] | Total cumulative excretion in three routes, share of the dose [3] | Time period of highest fecal excretion ratio [4] | Cumulative amount in feces ([4]; oral 50 mg kg^−1, 2 h) | Cumulative amount in feces ([4]; oral 50 mg kg^−1, 4 h) | Cumulative amount in feces ([4]; oral 50 mg kg^−1, 6 h) | Cumulative amount in feces ([4]; oral 50 mg kg^−1, 8 h) | Cumulative amount in feces ([4]; oral 50 mg kg^−1, 10 h) | Cumulative amount in feces ([4]; oral 50 mg kg^−1, 12 h) | Cumulative amount in feces ([4]; oral 50 mg kg^−1, 24 h) | Cumulative amount in feces ([4]; oral 50 mg kg^−1, 36 h) | Cumulative amount in feces ([4]; oral 50 mg kg^−1, 48 h) | Accumulative fecal excretion, share of the total dose ([4]; oral 50 mg kg^−1, 48 h) | Gastrointestinal toxicity compared with aspirin [5] | Antiplatelet aggregation activity compared with aspirin [6] | Anti-inflammatory activity compared with aspirin [7] | Time period of highest urinary excretion ratio [8] | Cumulative amount in urine ([8]; oral 50 mg kg^−1, 2 h) | Cumulative amount in urine ([8]; oral 50 mg kg^−1, 4 h) | other results
CC(O)C(=O)Nc1ccc(C(F)(F)F)cc1C(=O)O (stereo not shown) [HFBA, 2-(2-Hydroxypropanamido)-5-trifluoromethyl benzoic acid] | 8 | more metabolically stable than HPABA |  |  |  |  |  |  |  |  |  |  |  |  |  |  |  |  |  |  | Bioavailability compared with HPABA [2]: better; Half-life compared with HPABA [2]: longer
CC(O)C(=O)Nc1ccc(C(F)(F)F)cc1C(=O)O (stereo not shown) [R-HFBA, 2-(2-Hydroxypropanamido)-5-trifluoromethyl benzoic acid] | 7 | more metabolically stable than S-HFBA | 65.8% | 6 to 8 h | 6.300 ± 1.60 µg | 11.00 ± 3.50 µg | 254.1 ± 400 µg | 1216 ± 518 µg | 1980 ± 512 µg | 2362 ± 629 µg | 2687 ± 598 µg | 2782 ± 635 µg | 2817 ± 626 µg | 25.6% | less | superior to aspirin | superior to aspirin | 0 to 2 h | 2747 ± 332 µg | 3149 ± 292 µg | Cumulative amount in urine ([8]; oral 50 mg kg^−1, 6 h): 3309 ± 457 µg; Cumulative amount in urine ([8]; oral 50 mg kg^−1, 8 h): 3894 ± 504 µg; Cumulative amount in urine ([8]; oral 50 mg kg^−1, 10 h): 4010 ± 450 µg; Cumulative amount in urine ([8]; oral 50 mg kg^−1, 12 h): 4117 ± 435 µg; Cumulative amount in urine ([8]; oral 50 mg kg^−1, 24 h): 4333 ± 518 µg; Cumulative amount in urine ([8]; oral 50 mg kg^−1, 36 h): 4394 ± 485 µg; Cumulative amount in urine ([8]; oral 50 mg kg^−1, 48 h): 4425 ± 478 µg; Cumulative urinary excretion, share of the total dose [8]: 40.2%; Cumulative amount in bile ([9]; oral 50 mg kg^−1, 2 h): 185.3 ± 8.20 µg; Cumulative amount in bile ([9]; oral 50 mg kg^−1, 4 h): 531.7 ± 95.4 µg; Cumulative amount in bile ([9]; oral 50 mg kg^−1, 6 h): 783.1 ± 56.6 µg; Cumulative amount in bile ([9]; oral 50 mg kg^−1, 8 h): 925.9 ± 68.1 µg; Cumulative amount in bile ([9]; oral 50 mg kg^−1, 10 h): 1075 ± 62.6 µg; Cumulative amount in bile ([9]; oral 50 mg kg^−1, 12 h): 1239 ± 54.6 µg; Cumulative biliary excretion, share of the dose [9]: 11.3%; AUC compared with S-HFBA [2, 10]: greater; also recorded: larger; Clearance (CL) compared with S-HFBA [2, 10]: significantly lower; t1/2 compared with S-HFBA [2, 10]: greater; also recorded: longer
CC(O)C(=O)Nc1ccc(C(F)(F)F)cc1C(=O)O (stereo not shown) [S-HFBA, 2-(2-Hydroxypropanamido)-5-trifluoromethyl benzoic acid] | 8 |  | 58.5% | 10 to 12 h | 5.800 ± 7.70 µg | 17.60 ± 18.9 µg | 89.90 ± 80.3 µg | 791.6 ± 519 µg | 1604 ± 459 µg | 2470 ± 203 µg | 2764 ± 248 µg | 2878 ± 213 µg | 2944 ± 252 µg | 26.8% | less | superior to aspirin | superior to aspirin | 0 to 2 h | 1831 ± 253 µg | 2525 ± 285 µg | Cumulative amount in urine ([8]; oral 50 mg kg^−1, 6 h): 2713 ± 185 µg; Cumulative amount in urine ([8]; oral 50 mg kg^−1, 8 h): 3098 ± 279 µg; Cumulative amount in urine ([8]; oral 50 mg kg^−1, 10 h): 3249 ± 294 µg; Cumulative amount in urine ([8]; oral 50 mg kg^−1, 12 h): 3313 ± 319 µg; Cumulative amount in urine ([8]; oral 50 mg kg^−1, 24 h): 3413 ± 251 µg; Cumulative amount in urine ([8]; oral 50 mg kg^−1, 36 h): 3469 ± 216 µg; Cumulative amount in urine ([8]; oral 50 mg kg^−1, 48 h): 3489 ± 225 µg; Cumulative urinary excretion, share of the total dose [8]: 31.7%; Cumulative amount in bile ([9]; oral 50 mg kg^−1, 2 h): 170.8 ± 14.1 µg; Cumulative amount in bile ([9]; oral 50 mg kg^−1, 4 h): 515.4 ± 77.5 µg; Cumulative amount in bile ([9]; oral 50 mg kg^−1, 6 h): 571.8 ± 95.4 µg; Cumulative amount in bile ([9]; oral 50 mg kg^−1, 8 h): 652.9 ± 50.7 µg; Cumulative amount in bile ([9]; oral 50 mg kg^−1, 10 h): 745.6 ± 57.7 µg; Cumulative amount in bile ([9]; oral 50 mg kg^−1, 12 h): 817.0 ± 90.9 µg; Cumulative biliary excretion, share of the dose [9]: 7.4%
